Measured values published in publication PMC8929358 (Pharmacology Research & Perspectives, 2021).

Experiments:
[1] = target: T1, UGT 2B7 (Homo sapiens, UniProt P16662); experiment: Glucuronidation of opicapone by recombinant UGT2B7; assay type: in vitro ADME; details: 20 μM opicapone
T1 sequence (P16662 24-529): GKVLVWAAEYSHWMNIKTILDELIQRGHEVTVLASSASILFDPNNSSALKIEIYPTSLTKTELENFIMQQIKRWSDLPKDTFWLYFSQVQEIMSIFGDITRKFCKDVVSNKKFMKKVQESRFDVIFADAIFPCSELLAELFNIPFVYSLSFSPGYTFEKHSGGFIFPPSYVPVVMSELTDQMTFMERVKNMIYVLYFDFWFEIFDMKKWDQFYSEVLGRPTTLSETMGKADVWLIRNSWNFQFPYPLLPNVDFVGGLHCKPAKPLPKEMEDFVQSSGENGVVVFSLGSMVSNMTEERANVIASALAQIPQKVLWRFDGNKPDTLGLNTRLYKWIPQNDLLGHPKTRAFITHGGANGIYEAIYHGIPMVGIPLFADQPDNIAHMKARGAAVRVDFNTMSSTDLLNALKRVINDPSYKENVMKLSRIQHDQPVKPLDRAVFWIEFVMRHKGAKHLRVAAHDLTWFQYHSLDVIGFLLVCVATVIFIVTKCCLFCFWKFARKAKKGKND

[2] = target: T2, UGT 2B17 (Homo sapiens, UniProt O75795); experiment: Glucuronidation of opicapone by recombinant UGT2B17; assay type: in vitro ADME; details: 20 μM opicapone; incubation period of 60 min
T2 sequence (O75795 24-530): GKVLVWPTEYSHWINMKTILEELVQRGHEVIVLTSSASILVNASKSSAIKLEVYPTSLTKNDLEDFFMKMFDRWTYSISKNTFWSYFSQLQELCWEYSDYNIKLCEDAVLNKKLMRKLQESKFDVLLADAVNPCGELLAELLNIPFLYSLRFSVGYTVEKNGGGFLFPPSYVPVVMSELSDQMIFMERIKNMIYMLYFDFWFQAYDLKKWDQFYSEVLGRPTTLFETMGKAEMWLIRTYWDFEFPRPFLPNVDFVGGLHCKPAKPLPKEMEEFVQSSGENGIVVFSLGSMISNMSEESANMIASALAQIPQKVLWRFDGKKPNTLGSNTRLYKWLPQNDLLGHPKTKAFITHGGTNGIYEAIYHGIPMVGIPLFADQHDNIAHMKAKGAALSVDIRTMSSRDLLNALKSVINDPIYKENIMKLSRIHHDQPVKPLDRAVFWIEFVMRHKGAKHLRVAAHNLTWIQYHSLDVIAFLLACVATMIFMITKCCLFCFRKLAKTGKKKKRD

[3] = Sulfate conjugation of opicapone in human liver S9; assay type: in vitro ADME; details: human liver S9 fraction (HLS9), pH 7.4
[4] = assay type: in vivo, rat; details: oral 100 mg/kg
Outline: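 In Sprague Dawley rats given 100 mg/kg [14C]-labelled compound (100 μCi/kg) orally in 0.2% HPMC, heparinized blood was taken by cardiac puncture at 2–168 h. Plasma was precipitated with MeOH/ACN (50:50), dried under N2 and reconstituted. Urine (0–6, 6–24 h) and feces (0–12, 12–24, 24–48 h) were pooled and stored at −80°C. Analysis used accurate-mass LC-MS with offline radiodetection.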

[5] = Sulfate conjugation of opicapone in human intestinal S9; assay type: in vitro ADME; details: human intestinal S9 fraction (HIS9), pH 7.4
[6] = target: T3, UGT1A4 (Homo sapiens, UniProt P22310); experiment: Glucuronidation of opicapone by recombinant UGT1A4; assay type: in vitro ADME; details: 20 μM opicapone; incubation period of 60 min
T3 sequence (P22310 29-534): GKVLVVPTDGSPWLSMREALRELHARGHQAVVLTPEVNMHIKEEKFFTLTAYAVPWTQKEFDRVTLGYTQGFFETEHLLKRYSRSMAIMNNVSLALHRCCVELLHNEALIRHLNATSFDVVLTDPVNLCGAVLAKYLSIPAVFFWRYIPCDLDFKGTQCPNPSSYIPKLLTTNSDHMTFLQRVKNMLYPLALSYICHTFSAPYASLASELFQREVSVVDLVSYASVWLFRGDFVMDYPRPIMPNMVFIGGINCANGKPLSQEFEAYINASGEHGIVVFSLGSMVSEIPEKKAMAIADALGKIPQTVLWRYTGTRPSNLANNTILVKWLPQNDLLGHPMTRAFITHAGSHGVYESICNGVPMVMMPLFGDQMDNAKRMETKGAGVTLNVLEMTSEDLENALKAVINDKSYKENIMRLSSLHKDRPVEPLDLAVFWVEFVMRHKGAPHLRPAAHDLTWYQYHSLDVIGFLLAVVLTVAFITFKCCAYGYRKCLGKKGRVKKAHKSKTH

## Cc1c(Cl)c(C)[n+]([O-])c(Cl)c1-c1noc(-c2cc(O)c(O)c([N+](=O)[O-])c2)n1 [opicapone, 2,5‐dichloro‐3‐(5‐(3,4‐dihydroxy‐5‐nitrophenyl)‐1,2,4‐oxadiazol‐3‐yl)‐4,6‐dimethylpyridine 1‐oxide]
[1]
  Formation of BIA 9-1106 (screening): little amounts
[2]
  Metabolite formation (screening): No metabolite formation was detected
[3]
  Km: 20.5 ± 2.6 µM
[4]; ND = not detected
  Plasma, % of total AUC0–168 h of drug-related radioactivity: 15.1%
[4]; earliest time point analyzed
  Time of peak of unchanged opicapone in plasma: 2 h
[4]; feces pools 0–48 h, ND = not detected
  Feces, % of administered dose: 6.25%
[4]; urine pools 0–24 h, ND = not detected, 100 mg/kg
  Urine, % of administered dose: 0.1%
[5]
  Km: 8.2 ± 1.1 µM
[6]
  Metabolite formation (screening): No metabolite formation was detected
